Scp-1 inhibitor – Scp-1 phosphatase inhibitors, primary screen, biochemical, colorimetric, uHTS; hit rate 0.88% among 340,000; AID 493091, 2011; Recombinant Scp1, phosphopeptide, malachite green phosphate absorbance; inhibition, % at 20 µM; Carboxy-terminal domain RNA polymerase II polypeptide A small phosphatase 1 (Homo …;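 active = inhibition above about 50% at 20 µM, limit read from the data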
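Test system: SCP-1 phosphatase catalytic domain, residues 76-261; measured by: colorimetric phosphate reagent with accelerator and stabiliser, absorbance at 630 nm; timing: enzyme reaction 45 min at room temperature, colour 5 min, stabilisation 30 min; also added: Phosphorylated 17-residue peptide substrate; compound dosing: one concentration, 20 µM, with 1.0% DMSO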
NadD block – inhibitors of S. aureus NadD, primary screen, biochemical, colorimetric, uHTS. Nicotinate-nucleotide adenylyltransferase NadD (Staphylococcus aureus N315). purified NadD enzyme, colorimetric absorbance read-out. inhibition, % at 20 µM. hit rate 0.78% among 360,000; in the data active = inhibition above about 26%
rCAG binder-1 – binders of r(CAG) RNA repeats, primary screen, biochemical, fluorescence. r(CAG) RNA repeat, TO-PRO-1 dye displacement fluorescence. inhibition, % at 3 µM. hit rate 1.3% among 370,000;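 active = inhibition above the plate cutoff, the mean of all test compounds on that plate plus 3 SD, cut at about 35% in these data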;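 also: higher means more dye released from RNA so lower well fluorescence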
STEP block – STEP phosphatase inhibitors, primary screen, biochemical, fluorescence intensity, uHTS | hit rate 0.25% among 360,000 | AID 588621, 2011 | recombinant STEP, OMFP fluorogenic substrate | inhibition, % at 20 µM;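 active = inhibition at 20 µM, scaled per plate between control wells, above about 37%, limit read from the data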
Target sequence (P54829 whole entry, looked up): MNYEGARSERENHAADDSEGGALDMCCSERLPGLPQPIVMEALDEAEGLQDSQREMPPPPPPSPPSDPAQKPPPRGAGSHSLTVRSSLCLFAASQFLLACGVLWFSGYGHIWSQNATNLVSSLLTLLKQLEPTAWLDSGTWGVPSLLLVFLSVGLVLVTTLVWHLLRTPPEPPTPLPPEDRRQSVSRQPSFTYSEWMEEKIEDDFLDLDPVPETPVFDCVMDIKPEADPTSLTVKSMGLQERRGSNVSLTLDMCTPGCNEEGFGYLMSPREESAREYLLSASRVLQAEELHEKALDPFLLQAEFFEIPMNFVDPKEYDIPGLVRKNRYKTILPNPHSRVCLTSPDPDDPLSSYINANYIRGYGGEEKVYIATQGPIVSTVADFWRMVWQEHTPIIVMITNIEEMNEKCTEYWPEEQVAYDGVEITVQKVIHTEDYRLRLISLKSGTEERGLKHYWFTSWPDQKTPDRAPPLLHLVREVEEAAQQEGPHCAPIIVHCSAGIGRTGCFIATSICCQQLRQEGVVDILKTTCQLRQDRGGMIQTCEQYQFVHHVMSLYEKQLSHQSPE
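System: isolated STEP enzyme; schedule: 20 min enzyme reaction at room temperature, protected from light; medium: Bis-Tris buffer pH 6.0, 2.5 mM DTT, 0.005% Tween 20; signal: fluorescence, 480/540 nm; dosing: single compound dose of 20 µM, 1% DMSO final; also added: OMFP substrate, 25 µM final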
LMPTP block – LMPTP phosphatase inhibitors, primary screen, biochemical, fluorescence intensity, uHTS. Low molecular weight phosphotyrosine protein phosphatase (Homo sapiens), P24666. recombinant LMPTP-A, OMFP fluorogenic substrate. inhibition, % at 20 µM. hit rate 0.22% among 360,000;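 active = compounds that cut the enzyme signal by at least half of the control window in the single-dose screen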
Target sequence (P24666 whole entry, looked up): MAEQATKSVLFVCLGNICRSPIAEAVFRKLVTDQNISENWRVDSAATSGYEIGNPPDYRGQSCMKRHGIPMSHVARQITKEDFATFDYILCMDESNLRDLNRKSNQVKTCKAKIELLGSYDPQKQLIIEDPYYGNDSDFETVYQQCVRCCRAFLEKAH
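Test system – LMPTP-A enzyme · Amount – LMPTP-A at 0.625 nM final in the reaction · Buffer or medium – Bis-Tris pH 6.0, DTT, detergent · Reagent – OMFP 400 µM · Doses – single 20 µM dose · Schedule – reaction 50 min, room temperature, dark · Detection – fluorescence intensity of OMFP turnover product · Evaluation – percent inhibition versus substrate-only and uninhibited controls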
rCAG binder conf – small molecules binding CAG repeat RNA – biochemical, fluorescence, confirmation. shares compounds with rCAG binder-1. r(CAG) RNA repeat, TO-PRO-1 dye displacement fluorescence. inhibition, % at 3 µM. hit rate 70% among 4,300;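 active = inhibition above a per-plate cutoff, the mean inhibition of sample wells plus 3 SD, cut at about 35% in these data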;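 also: loss of TO-PRO-1 fluorescence as compound displaces dye from 1x1 AA loop RNA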
dCAG dye counter – displacement of TO-PRO-1 from CAG DNA duplex, counter-screen for rCAG RNA repeat binder project, biochemical, fluorescence, TO-PRO-1 dye, d(CAG) DNA oligo | d(CAG) DNA oligo TO-PRO-1 dye displacement | shares compounds with rCAG binder-1 | hit rate 94% among 4,300 | inhibition, % at 3 µM;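 active = inhibition above its plate's cutoff, the mean test-well inhibition plus 3 SD, cut at about 4.8% in these data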;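 also: hits displace the dye from DNA and so lower well fluorescence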
DNA CAG DR – inhibitors of DNA CAG/GTC TO-PRO-1 complex, dose response, counter-screen for rCAG RNA repeat binder project, biochemical, fluorescence, TO-PRO-1 dye; shares compounds with rCAG binder-1; DNA CAG/GTC duplex TO-PRO-1 dye displacement fluorescence; IC50, µM; hit rate 20% among 250; AID 686960, 2013; in the data active = IC50 below about 10 µM
dCAG DNA bind – TO-PRO-1 dye complex inhibitors on d(CAG) DNA, dose response, counter-screen, biochemical, fluorescence, late stage; hit rate 80% among 30; IC50, µM; d(CAG) DNA duplex TO-PRO-1 dye displacement; shares compounds with rCAG binder-1
rCAG binder-2 – molecules binding r(CAG) RNA repeats, late stage dose response, late-stage follow-up, biochemical, fluorescence, dose response, powder samples; hit rate 100% among 30; IC50, µM; shares compounds with rCAG binder-1; AID 720651, 2013; r(CAG) RNA TO-PRO-1 dye displacement
Numbers stand for hits; i = inactive; nt = no result shown. Rows were chosen to be rich in hits. Some 2.6% of all compounds tested hit in one or more screens of this group. Unless noted, no rule for the calls is given here.

SMILES	Scp-1 inhibitor	NadD block	rCAG binder-1	STEP block	LMPTP block	rCAG binder conf	dCAG dye counter	others
S=c1[nH]nc(COc2ccccc2)n1/N=C/c1ccc(Br)s1	i	i	44	i	i	i	8.1
CC(C)C(=O)Oc1ccc(CO)cc1[C@H](CCN(C(C)C)C(C)C)c1ccccc1	nt	nt	i	nt	nt	nt	nt
Cc1cccc(CCNC(=O)Cn2nc(-c3ccccc3)ccc2=O)c1	nt	nt	i	nt	nt	nt	nt
COc1ccc(-c2cc3ccc(OCc4nn[nH]n4)cc3oc2=O)cc1OC	i	i	35.4	i	i	i	4.7
CCOC(=O)C1=NN(c2ccccc2)C(=O)/C1=C\c1ccc(N(C)C)cc1	i	i	60.5	i	i	62.6	19.2
C/C(=N\NC(=O)c1cccc([N+](=O)[O-])c1)c1ccco1	i	i	i	i	i	nt	nt
C[C@@H]1CN([C@H](C)CO)C(=O)CCCn2cc(nn2)CO[C@H]1CN(C)S(=O)(=O)c1cn(C)cn1	nt	nt	i	nt	nt	nt	nt
Cc1cccc(NC(=O)c2cccc(S(=O)(=O)Nc3ccccc3C(=O)O)c2)c1	i	i	52.0	i	i	i	7.5
O=c1cc(-c2ccc([N+](=O)[O-])cc2)nc2cc(-c3ccc(F)cc3)[nH]n12	i	i	35	i	i	50	15
O=C(CN1C(=O)S/C(=C\c2ccccc2)C1=O)Nc1cc([N+](=O)[O-])ccc1O	i	i	80	i	i	61	24
COc1ccc(-c2cc(=O)oc3c(C)c(OCC(=O)N[C@@H](Cc4ccc(O)cc4)C(=O)O)ccc23)cc1	i	i	46.9	i	i	45.9	12.6
CCN1C(=O)/C(=C/c2ccc(OCc3ccc(C(=O)O)cc3)c(Cl)c2)NC1=S	i	i	57	i	i	51	16
Cc1ccccc1NC(=O)C[C@H]1CC[C@H]2[C@@H](COc3ccc(NC(=O)Nc4ccccc4)cc3C(=O)N2C)O1	nt	nt	i	nt	nt	nt	nt
CCOC(=O)[C@@]12CCC3=C1N(CCC3)C(=O)[C@H](CC(=O)NCc1ccccc1)C2	nt	nt	i	nt	nt	nt	nt
CC(C)CCNc1nc2ccccc2nc1NS(=O)(=O)c1cccs1	i	i	55.8	i	i	i	5.5
Cc1c(CC(=O)O)c(=O)oc2cc(OCc3nn[nH]n3)ccc12	i	i	i	i	i	nt	nt
Cc1ccc(S(=O)(=O)Nc2nc(C)c(C(=O)Nc3ccccc3)s2)cc1	i	i	36	i	i	i	i
CS(=O)(=O)c1nsc2nc(=O)c(/C=C3\C=Nc4ccccc43)c(N)n12	i	i	44	i	i	70	31	DNA CAG DR=8.2
CCOC(=O)CC[C@@H]1CC[C@]2(CCCN(C(=O)c3ccno3)C2)O1	nt	nt	i	nt	nt	nt	nt
O=C(NNC(=S)Nc1ccc(Cl)cc1Cl)c1ccc(N2CCOCC2)c([N+](=O)[O-])c1	i	i	95	i	i	87	63
CCOC(=O)[C@]12CCCCC/C=C\1N(CCc1ccc(Cl)cc1)C(=O)[C@H]2CC(=O)N1CCC(c2ccccc2)CC1	nt	nt	i	nt	nt	nt	nt
O=C1CC(Nc2ccc(N3CCOCC3)cc2)C(=O)N1Cc1ccccc1 (centres undefined)	i	i	34.6	i	i	i	6.9
O=C(O)CCSc1nnc(COc2cccc3ccccc23)n1-c1cccc(Cl)c1	i	i	44.2	i	i	44.9	11.8
O=C(Cc1c[nH]c2ccccc12)Nc1ccc(Nc2cccnc2)c(-c2ccc(F)c(F)c2)c1	nt	nt	i	nt	nt	nt	nt
CC(=O)Nc1ccc(Br)c2ccccc12	i	i	i	i	i	nt	nt
SMILES	Scp-1 inhibitor	NadD block	rCAG binder-1	STEP block	LMPTP block	rCAG binder conf	dCAG dye counter	others
O=C(C1CCN(S(=O)(=O)c2ccc3[nH]c(=O)oc3c2)CC1)N1CCCN(Cc2ccccc2)CC1	nt	nt	i	nt	nt	nt	nt
C=CCN(CC#Cc1ccccc1)CC=C	nt	nt	i	nt	nt	nt	nt
CC1=C(C#N)c2nc(N)c(C#N)c(C)c2/C1=C\c1ccc(-c2ccccc2C(=O)O)o1	63	i	46	i	i	69	32	DNA CAG DR=i;dCAG DNA bind=2.8;rCAG binder-2=1.1
COc1cc(N=Nc2cccc(S(N)(=O)=O)c2)c2ccccc2c1N	i	i	52	i	i	i	12
Nn1c(SCc2cccc3ccccc23)nnc1-c1n[nH]c2c1CCC2	nt	nt	i	nt	nt	nt	nt
O=C(Nc1cccc(F)c1)OCCCN1CCC2(CCC(c3ccccc3)CC2)C1 (centres undefined)	nt	nt	i	nt	nt	nt	nt
CC1CC(C)CN(CCCNC(=O)CC2Oc3ccccc3NC2=O)C1 (centres undefined)	i	i	i	i	i	nt	nt
O=C(N/N=C/c1c(O)n(Cc2ccco2)c(=O)[nH]c1=O)c1ccccc1	i	i	49.9	i	i	i	10.7
O=C(Nc1ccc(C(=O)O)cc1)/C(=C\c1ccc([N+](=O)[O-])cc1)NC(=O)c1ccc(Br)cc1	i	i	44	i	i	i	7.0
O=C(OC12CCCN(C1)/C(=C/c1ccccc1)C2)c1cccc(F)c1 (centres undefined)	nt	nt	i	nt	nt	nt	nt
Cc1ccc(S(=O)(=O)CCSc2cccc(C(=O)Nc3ccccc3C(=O)O)c2)cc1	i	i	80.1	i	i	83.2	52.2
O=C(N[C@@H](Cc1c[nH]c2ccccc12)C(=O)O)C1CCN(S(=O)(=O)c2ccc(Cl)cc2)CC1	i	i	34.6	i	i	i	8.2
CCOc1cccc(C=NNc2ccc(S(=O)(=O)Nc3ccccc3C(=O)O)cc2[N+](=O)[O-])c1O	i	i	76	i	i	86	54
CN1CCCC1CCSc1ncccc1-c1nc2ccccc2[nH]1 (centres undefined)	nt	nt	i	nt	nt	nt	nt
COc1ccc(NC(=O)c2cn(-c3ccccc3)nc2-c2ccncc2)cc1	i	i	i	i	i	nt	nt
Cc1ccccc1-c1cc2nc(-c3ccc([N+](=O)[O-])cc3)cc(=O)n2[nH]1	i	i	i	i	i	nt	nt
O=C(COc1cc2oc(=O)cc(-c3ccccc3)c2cc1Cl)NC(Cc1c[nH]c2ccc(O)cc12)C(=O)O (centres undefined)	i	i	41.6	i	i	62.2	23.8

Screens as filed in PubChem.
